Test results reported in ChEMBL document CHEMBL2151018, “Bioassay-guided investigation of the Tanzanian plant Pyrenacantha kaurabassana for potential anti-HIV-active compounds” (J Nat Prod, 2012).
In brackets after ≈: the same amount, converted by molar mass.

Experiments:
[1] = (§1) Cytotoxicity against human HEK293T cells after 4 days by Alamar blue assay; assay type: cell-based, HEK-293T; conditions: HEK293T cells, read-out: TC50
HEK-293T = test: as §1; assay type: cell-based; conditions: hek-293t, 96 h
[2] = tested on: Human immunodeficiency virus 1; test: Antiviral activity against CCR5-tropic HIV1 NL-AD87 infected in HEK293T cells assessed as inhibition of viral replication after 4 days by beta-galactosidase reporter gene assay; assay type: functional, organism-based; conditions: Human immunodeficiency virus 1, NL-AD87, HEK-293T, 96 h
How it was run: (§2)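 Measured in the proprietary deCIPhR cell-based system using fully replicative virus. Two HIV lab strains from molecular clones differing in coreceptor tropism were used: pNL4-3 (CXCR4 usage) and pNL-AD87 (CCR5 usage). IC50 is the 50% inhibitory concentration in the anti-HIV assay, expressed in μg/mL; IC90 was also determined.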

[3] = Selectivity index, ratio of TC50 for human HEK293T cells to IC90 for CCR5-tropic HIV1 NL-AD87 infected in HEK293T cells; assay type: toxicity, cell-based, HEK-293T; conditions: read-out: Selectivity Index
[4] = Selectivity index, ratio of TC50 for human HEK293T cells to IC90 for CXCR4-tropic HIV1 NL4-3 infected in HEK293T cells; assay type: toxicity, cell-based, HEK-293T; conditions: read-out: Selectivity Index
[5] = tested on: Human immunodeficiency virus 1; test: Antiviral activity against CXCR4-tropic HIV1 NL4-3 infected in HEK293T cells assessed as inhibition of viral replication after 4 days by beta-galactosidase reporter gene assay; assay type: functional, organism-based; conditions: Human immunodeficiency virus 1, NL4-3, HEK-293T, 96 h; how it was run: as §2
[6] = Selectivity index, ratio of TC50 for human HEK293T cells to IC50 for CCR5-tropic HIV1 NL-AD87 infected in HEK293T cells; assay type: toxicity, cell-based, HEK-293T; conditions: read-out: Selectivity Index
[7] = Selectivity index, ratio of TC50 for human HEK293T cells to IC50 for CXCR4-tropic HIV1 NL4-3 infected in HEK293T cells; assay type: toxicity, cell-based, HEK-293T; conditions: read-out: Selectivity Index

IC50 [2] [µg/mL]	IC90 [2] [µg/mL]	IC50 [5] [µg/mL]	IC90 [5] [µg/mL]	Compound	CC50 at 96 h [1] [µg/mL]	TC90 (HEK-293T) [µg/mL]	selectivity ratio [3]	selectivity ratio [4]	selectivity ratio [6]	selectivity ratio [7]
2 (≈ 3.41 µM)	22 (≈ 37.5 µM)	2 (≈ 3.41 µM)	22 (≈ 37.5 µM)	COc1cc2c(c(-c3cc(O)c4c(O)c5oc6c(C(=O)O)cc(C)cc6c(=O)c5c(OC)c4c3OC)c1)CC(C)OC2=O (stereo not given)	31 (≈ 52.9 µM)	154 (≈ 263 µM)	7	7	15.5	15.5
21 (≈ 36.7 µM)	111 (≈ 194 µM)	21 (≈ 36.7 µM)	111 (≈ 194 µM)	COc1cc2c(c(-c3cc(O)c4c(O)c5oc6c(C(=O)O)cc(C)cc6c(=O)c5c(O)c4c3OC)c1)CC(C)OC2=O (stereo not given)	> 12.5	> 12.5	–	–	–	–

Compound	IC50 [2] [µg/mL]	IC90 [2] [µg/mL]	IC50 [5] [µg/mL]	IC90 [5] [µg/mL]	CC50 at 96 h [1] [µg/mL]	TC90 (HEK-293T) [µg/mL]	selectivity ratio [3]	selectivity ratio [4]	selectivity ratio [6]	selectivity ratio [7]
enfuvirtide	0.01	0.026	0.01	0.026	–	–	–	–	–	–
